UCH37 inh = blocks the human deubiquitinase UCH37; purified proteasome/UCH37, Ub-AMC cleavage fluorescence; inhibition, % (concentration not given with the values); hit rate 0.33% among 330,000; AID 588478;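 active = mean inhibition over replicate wells above about 20%, limit read from the data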
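Test system – human UCH37 enzyme supplied as purified proteasome complex · Incubation – 30 min preincubation with enzyme, 25 min cleavage at room temperature · Detection – AMC fluorescence from Ub-AMC cleavage, excitation 355 nm, emission 460 nm · Benchmarks – no-proteasome wells (full inhibition) and compound-free wells (no inhibition)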
FAS-TE inh = inhibitors of human fatty acid synthase thioesterase domain; P49327; recombinant FAS-TE, OMFH fluorogenic substrate, fluorescence endpoint; inhibition, % at 15 µM; hit rate 0.67% among 360,000;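 active = compounds whose normalised, plate-corrected inhibition of enzyme fluorescence in the single-dose primary screen is 50% or more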
Rtt109 Vps75 = C. albicans Rtt109 histone acetyltransferase inhibition | Q5AAJ8 | purified Rtt109/Vps75, ThioGlo CoA-SH fluorescence, 4 h | inhibition, % at 34.9 µM | hit rate 0.16% among 330,000 | AID 540336;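 active = inhibition of at least 50% in every replicate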
ALR H2O2 inh = inhibitors of human sulfhydryl oxidase ALR | P55789 | purified ALR, DTT oxidation, H2O2 HRP-luminol luminescence | inhibition, % (concentration not given with the values) | hit rate 3.8% among 290,000;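 active = mean replicate inhibition above about 79%, with every replicate also reaching it, limit read from the data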
Target sequence (P55789 whole entry, looked up): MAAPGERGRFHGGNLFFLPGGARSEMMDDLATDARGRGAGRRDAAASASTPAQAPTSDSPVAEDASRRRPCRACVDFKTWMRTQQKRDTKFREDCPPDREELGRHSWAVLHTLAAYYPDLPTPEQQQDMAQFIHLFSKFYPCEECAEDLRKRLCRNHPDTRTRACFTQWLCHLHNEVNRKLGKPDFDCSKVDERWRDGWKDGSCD
PfM18AAP inh = blocks P. falciparum M18 aspartyl aminopeptidase. inhibition, % at 7.35 µM. recombinant PfM18AAP, H-Glu-NHMec fluorogenic cleavage. AID 1822. hit rate 1.2% among 290,000;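 active = inhibition above the campaign mean inhibition over all tested compounds plus 3 SD, cut at about 28% in these data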
HDAC3 inhib = blocks human histone deacetylase 3; O15379; recombinant HDAC3, fluorogenic peptide/trypsin coupled, fluorescence; inhibition, % at 8.3 µM; hit rate 0.15% among 320,000; AID 2718; in the data active = inhibition above about 26%, passing the limit was not always enough
Target sequence (O15379 whole entry, looked up): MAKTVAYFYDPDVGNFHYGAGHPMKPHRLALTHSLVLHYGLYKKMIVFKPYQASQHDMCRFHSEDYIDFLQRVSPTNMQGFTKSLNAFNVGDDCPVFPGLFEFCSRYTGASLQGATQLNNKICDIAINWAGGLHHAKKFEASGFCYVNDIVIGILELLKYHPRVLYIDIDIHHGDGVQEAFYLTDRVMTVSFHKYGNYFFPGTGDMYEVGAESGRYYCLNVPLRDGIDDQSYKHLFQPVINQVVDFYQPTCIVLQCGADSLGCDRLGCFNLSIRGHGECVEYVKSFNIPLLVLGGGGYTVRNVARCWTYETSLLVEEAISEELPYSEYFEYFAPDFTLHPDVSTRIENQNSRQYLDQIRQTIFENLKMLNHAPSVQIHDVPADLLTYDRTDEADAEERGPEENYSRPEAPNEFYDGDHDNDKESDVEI
FAS-TE inh conf = FAS thioesterase (human) inhibition, confirmation; shares compounds with FAS-TE inh; recombinant FAS-TE, OMFH fluorogenic substrate, fluorescence; inhibition, % at 15 µM; hit rate 45% among 2,300; AID 624325;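 active = compounds inhibiting the enzyme by at least 50% at 15 µM in any one of the replicates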
Hits are given with their value. Rows were chosen to be rich in hits. Some 4.6% of all compounds tested hit in one or more screens of this group.

Results for Cc1ccc(C(C(=O)NCc2ccccc2)N(Cc2cccs2)C(=O)c2ccc3c(c2)OCCO3)cc1 (stereo unspecified) ?
UCH37 inh: inactive; FAS-TE inh: 51; Rtt109 Vps75: inactive; ALR H2O2 inh: inactive; PfM18AAP inh: inactive; HDAC3 inhib: inactive; FAS-TE inh conf: inactive

How did CCOC1=C2CN(S(=O)(=O)c3ccccc3)[C@H](c3ccccc3)C[C@H]2n2c(=O)n(-c3ccccc3)c(=O)n2C1 do in these assays?
FAS-TE inh: 80; FAS-TE inh conf: inactive

What do the screens show for `Cc1ccc(N2CCN(N=CC3=C(N4CCOCC4)/C(=C\c4ccccc4)CC3)CC2)cc1`?
UCH37 inh: inactive

What do the screens show for `COCCCNC(=O)C[C@H]1C[C@H](C(=O)N2CCOCC2)[C@@]2(CCC3CCCC3)c3[nH]c4cc(-c5ccco5)ccc4c3CCN2C1=O`?
UCH37 inh: inactive; FAS-TE inh: 59; Rtt109 Vps75: inactive; FAS-TE inh conf: 29

What do the screens show for `O=C(NN=Cc1ccco1)c1ccccc1OCc1ccc(Br)cc1`?
UCH37 inh: inactive

What do the screens show for `CCCCNC(=O)C(C#N)=c1sc(=Cc2ccccc2OC(F)F)c(=O)n1CCCOC`?
UCH37 inh: inactive

What do the screens show for `O=C(NC12CC3CC(CC(C3)C1)C2)c1cc([N+](=O)[O-])ccc1N1CCOCC1`?
UCH37 inh: inactive; FAS-TE inh: 51; Rtt109 Vps75: inactive; ALR H2O2 inh: inactive; PfM18AAP inh: inactive; HDAC3 inhib: inactive; FAS-TE inh conf: 39

Results for OCCCn1c(-c2ccccc2)csc1=Nc1ccccc1 ?
UCH37 inh: inactive; FAS-TE inh: inactive; ALR H2O2 inh: inactive; PfM18AAP inh: inactive; HDAC3 inhib: inactive

How did Fc1cccc(C=NNC(=S)Nc2ccccc2Cl)c1 do in these assays?
UCH37 inh: inactive

How did C=CCOc1ccc(C=NNC(=O)C(=O)N2CCCCCC2)cc1OC do in these assays?
UCH37 inh: inactive

What do the screens show for `Cc1ccc(-c2csc3nc(C(C)C)oc(=O)c23)c(C)c1`?
UCH37 inh: inactive; FAS-TE inh: 86; Rtt109 Vps75: inactive; PfM18AAP inh: inactive; HDAC3 inhib: inactive; FAS-TE inh conf: 69

Results for O=C1OCCN1C(=O)[C@H]1[C@H](c2ccc(F)cc2)C(c2ccc(F)cc2)=NN1c1ccc(Br)cc1 ?
UCH37 inh: inactive; FAS-TE inh: 84.2; Rtt109 Vps75: inactive; ALR H2O2 inh: inactive; PfM18AAP inh: inactive; HDAC3 inhib: inactive; FAS-TE inh conf: inactive

Results for O=[N+]([O-])c1ccc(Nc2ccccc2)c2nonc12 ?
FAS-TE inh: inactive; Rtt109 Vps75: inactive; ALR H2O2 inh: inactive; PfM18AAP inh: inactive; HDAC3 inhib: inactive

Results for CCOC1=C2[C@H](c3ccccc3)N(S(=O)(=O)c3ccccc3)C[C@H]2n2c(=O)n(-c3ccccc3)c(=O)n2C1 ?
FAS-TE inh: 73; FAS-TE inh conf: inactive

How did Cc1cnn(-c2cc(NN=Cc3ccccc3F)ncn2)c1 do in these assays?
UCH37 inh: inactive

How did CC[C@@]12C(=O)N(c3cccc(F)c3)C(=O)N1[C@H](c1ccc(Br)cc1)[C@@H]1C(=O)N(C(C)(C)C)C(=O)[C@@H]12 do in these assays?
UCH37 inh: inactive; FAS-TE inh: inactive; Rtt109 Vps75: inactive; ALR H2O2 inh: inactive; HDAC3 inhib: inactive

What do the screens show for `O=C(COC(=O)c1cc([N+](=O)[O-])ccc1NCCO)Nc1ccc2c(c1)OCO2`?
UCH37 inh: inactive; FAS-TE inh: 77.4; Rtt109 Vps75: inactive; ALR H2O2 inh: inactive; PfM18AAP inh: inactive; HDAC3 inhib: inactive; FAS-TE inh conf: 51.4

Results for O=C(CCCC(=O)Nc1cccc(Br)c1)N/N=C/c1cc([N+](=O)[O-])ccc1O ?
FAS-TE inh: 54; Rtt109 Vps75: inactive; ALR H2O2 inh: inactive; PfM18AAP inh: inactive; HDAC3 inhib: inactive; FAS-TE inh conf: 72

How did CCNc1nc(NC(C)C)nc(N(C)C#N)n1 do in these assays?
UCH37 inh: inactive; FAS-TE inh: inactive; Rtt109 Vps75: inactive; ALR H2O2 inh: inactive; PfM18AAP inh: inactive; HDAC3 inhib: inactive

Results for COC(=O)c1[nH]c2ccc(C)cc2c1NC(=O)CN1CCCC(C)(C)C1 ?
UCH37 inh: inactive; FAS-TE inh: inactive; Rtt109 Vps75: inactive; ALR H2O2 inh: inactive; PfM18AAP inh: inactive; HDAC3 inhib: inactive

What do the screens show for `COC(=O)NN=Cc1c(C)cc(C)cc1C`?
UCH37 inh: inactive

What do the screens show for `Cn1c(=O)c2[nH]c(COc3ccc(C(C)(C)C)cc3)nc2n(C)c1=O`?
UCH37 inh: inactive; FAS-TE inh: 69; Rtt109 Vps75: inactive; ALR H2O2 inh: inactive; PfM18AAP inh: inactive; FAS-TE inh conf: 70

Results for CCOC(=O)N1CCN(C(=O)c2ccc(CS(=O)Cc3ccccc3Cl)o2)CC1 (stereo unspecified) ?
UCH37 inh: inactive; FAS-TE inh: inactive; Rtt109 Vps75: inactive; ALR H2O2 inh: inconclusive; PfM18AAP inh: inactive; HDAC3 inhib: inactive

Results for CC1CCN(c2nc(Cl)nc(Nc3ccc([N+](=O)[O-])cc3)n2)CC1 ?
UCH37 inh: inactive; FAS-TE inh: 54; Rtt109 Vps75: inactive; ALR H2O2 inh: inactive; PfM18AAP inh: inactive; HDAC3 inhib: inactive; FAS-TE inh conf: inactive

How did Cc1cc(C)nc(SCc2ccc(C(=O)NN=Cc3ccncc3)cc2)n1 do in these assays?
UCH37 inh: inactive

Results for CC(C)(C)c1ccc(OCCC(=O)OCC(=O)N2c3ccccc3NC(=O)C2(C)C)cc1 ?
UCH37 inh: inactive; FAS-TE inh: 56; Rtt109 Vps75: inactive; ALR H2O2 inh: inactive; HDAC3 inhib: inconclusive; FAS-TE inh conf: 66

How did CCOc1cc(C=NNC(N)=O)cc(Br)c1OCC(=O)Nc1cccc2ccccc12 do in these assays?
UCH37 inh: inactive

How did CC1(C)CC2CC(C)(CN2S(=O)(=O)c2ccc(C(=O)Nc3cc(S(=O)(=O)N4CCOCC4)ccc3Cl)cc2)C1 (stereo unspecified) do in these assays?
UCH37 inh: inactive; FAS-TE inh: 76; Rtt109 Vps75: inactive; ALR H2O2 inh: inactive; PfM18AAP inh: inactive; HDAC3 inhib: inactive; FAS-TE inh conf: inactive

Screens (PubChem)
